Screening data (PubChem BioAssay)
MEKK3 PB1 HTS – modulators (inhibitors or enhancers) of MEK5 binding to human MEKK3 PB1 domain | Q99759 | bead-based flow cytometry, Alexa488-MEK5 binding to MEKK3; actives lie on both sides; 0 = blocked by unlabeled MEK5, 100 = vehicle | binding response (% of control), % at 10 µM | actives 1.4% (n = 290,000) | AID 1529;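 active means binding response more than 3 SD above or below the average of its plate-row segment, actives on both sides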;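 further: Alexa488 bead fluorescence after subtracting the streptavidin-only scavenger bead signal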
Target sequence (Q99759 whole entry, looked up, the tested form may be a part): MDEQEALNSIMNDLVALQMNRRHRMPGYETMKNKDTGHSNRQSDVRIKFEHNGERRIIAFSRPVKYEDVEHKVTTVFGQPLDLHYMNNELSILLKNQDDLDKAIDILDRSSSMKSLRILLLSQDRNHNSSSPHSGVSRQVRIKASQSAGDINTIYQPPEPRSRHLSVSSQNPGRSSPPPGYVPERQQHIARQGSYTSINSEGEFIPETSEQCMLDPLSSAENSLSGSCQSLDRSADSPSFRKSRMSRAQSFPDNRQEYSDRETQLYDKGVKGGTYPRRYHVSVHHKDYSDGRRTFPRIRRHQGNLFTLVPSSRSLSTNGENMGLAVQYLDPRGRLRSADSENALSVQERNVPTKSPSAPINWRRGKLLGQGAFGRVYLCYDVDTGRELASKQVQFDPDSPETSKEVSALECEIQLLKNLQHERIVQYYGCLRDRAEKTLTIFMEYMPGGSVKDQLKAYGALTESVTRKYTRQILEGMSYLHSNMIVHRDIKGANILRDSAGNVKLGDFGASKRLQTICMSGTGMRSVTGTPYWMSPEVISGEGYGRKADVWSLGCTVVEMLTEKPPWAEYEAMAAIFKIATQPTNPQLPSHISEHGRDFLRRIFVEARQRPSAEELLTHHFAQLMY
VIM-2 inhibitor – inhibitors of Pseudomonas aeruginosa VIM-2 metallo-beta-lactamase | actives 0.89% (n = 290,000) | inhibition, % at 5.6 µM | purified VIM-2, nitrocefin hydrolysis, epi-absorbance fluorescence;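 active means inhibition above the mean of all tested compounds plus 3 SD, cutoff set per screening run, cut at about 7.5% in these data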;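 further: red hydrolysis product quenches plate fluorescence so inhibitors raise well fluorescence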
MEKK2 WT-MEK5 – raises or lowers MEK5 binding to wildtype human MEKK2 PB1 domain | Q9Y2U5 | bead flow cytometry, Alexa488-MEK5 binding to MEKK2 WT; actives lie on both sides | actives 1.1% (n = 290,000) | binding response (% of control), % at 10 µM; in the data active means binding response below about 67% or above about 130%
IMP-1 inh – blocks Pseudomonas aeruginosa IMP-1 metallo-beta-lactamase; AID 1556; purified IMP-1, nitrocefin hydrolysis, epi-absorbance fluorescence; actives 0.45% (n = 290,000); inhibition, % at 5.6 µM;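 active means inhibition above the mean plus 3 SD of all compounds in the same screening run, cut at about 4.5% in these data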
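Assay system: purified recombinant IMP-1 beta-lactamase. Input: IMP-1 0.2 nM before substrate addition. Buffer or medium: Zinc- and detergent-supplemented HEPES buffer, pH 7.1. Schedule: 25 °C, 15 min preincubation, 25 min reaction. Signal: Epi-absorbance fluorescence, 480 nm excitation, 530 nm emission. Evaluation: percent inhibition from optical density relative to buffer-blank wells.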
MEKK2 mut-MEK5 – signal of MEK5 binding to mutant human MEKK2 PB1 domain; percent response, % at 10 µM; actives 0.35% (n = 290,000); bead flow cytometry, Alexa488-MEK5 binding to MEKK2 mutant; in the data active means percent response above about 24%, passing the limit was not always enough
MEKK2wt confirm – raises or lowers MEK5 binding to wildtype human MEKK2, retest | binding response (% of control), % at 10 µM | bead flow cytometry, Alexa488-MEK5 binding to MEKK2 WT; actives lie on both sides | shares compounds with MEKK3 PB1 HTS | actives 2.4% (n = 5,900); in the data active means binding response below about 16% or above about 210%; inactive means in between
MEKK2mut-MEK5 – signal of MEK5 binding to mutant human MEKK2, retest. percent response, % at 10 µM. AID 1893. actives 2% (n = 5,900). bead flow cytometry, Alexa488-MEK5 binding to MEKK2 mutant. shares compounds with MEKK3 PB1 HTS; in the data active means percent response mostly above about 71%, no sharp cut-off; inactive means mostly below about 38%;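 further: higher means compound restores mutant binding toward wildtype level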
MEKK3-MEK5 inh – MEKK3-MEK5 PB1 inhibition, single concentration confirmation; bead flow cytometry, Alexa488-MEK5 binding to MEKK3; hits give low values; actives 1.8% (n = 5,900); AID 1894; binding response (% of control), % at 10 µM; shares compounds with MEKK3 PB1 HTS;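 active means binding response below 72% of control, or above a set upper limit, though filed actives all read lower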
A number is an active result; . = inactive; / = no result shown; [ ] = remark or other dose. Rows were chosen to be rich in hits. Some 3.4% of all compounds tested hit in one or more screens of this group.

SMILES | MEKK3 PB1 HTS | VIM-2 inhibitor | MEKK2 WT-MEK5 | IMP-1 inh | MEKK2 mut-MEK5 | MEKK2wt confirm | MEKK2mut-MEK5 | MEKK3-MEK5 inh
CC(C(=O)Nc1cc([N+](=O)[O-])ccc1Cl)N1CCN(c2ccccc2O)CC1 (configuration not stated) | 132 | . | . | . | . | . | . | .
O=C(CCOc1ccccc1)Nc1cccc(S(=O)(=O)Nc2ccccc2Cl)c1 | 151 | . | . | . | . | . | . | .
CCNC1=C(Cl)C(=O)c2ccccc2C1=O | . | . | . | . | . | / | / | /
COC(=O)C1=C(C)Nc2sc(C(N)=O)c(N)c2C1c1ccncc1 (configuration not stated) | . | . | . | . | . | / | / | /
CCOC(=O)C1CCCN(Cc2c(C(=O)N3CCCCC3)nc3c(C)cccn23)C1 (configuration not stated) | . | . | . | . | . | / | / | /
N#CC1=C(N)C(C#N)(C#N)C2(CCC3(CC2)OCCO3)C2CC3(CC=C12)OCCO3 (configuration not stated) | 13[inhibitor] | . | 19[inhibitor] | . | . | . | . | .
O=C(CCN1CCN(c2ccccc2)CC1)Nc1ccccc1F | . | . | . | . | . | / | / | /
COc1cc(/C=N/S(=O)(=O)CCc2ccccc2)cc(OC)c1O | 128 | . | . | . | . | . | . | .
O=C(/C=C/c1ccccc1)NC(NC(=S)Nc1cccc(O)c1)C(Cl)(Cl)Cl (configuration not stated) | . | . | 139 | . | . | . | . | .
COc1ccc(NC(=O)CCC2COc3ccccc3O2)c(OC)c1 (configuration not stated) | . | . | . | . | . | / | / | /
CCOC(=O)C1CCN(C(c2cc3ccc(C)c(C)c3[nH]c2=O)c2nnnn2C2CCCCC2)CC1 (configuration not stated) | . | . | . | . | . | / | / | /
COc1ccc(C(=NNc2ccccc2C(=O)O)c2ccc(OC)cc2)cc1 | 150 | . | . | . | . | . | . | .
N#Cc1cc([N+](=O)[O-])cnc1NCC(O)CO (configuration not stated) | 2.0[inhibitor] | . | 2.0[inhibitor] | . | . | . | . | .
Nc1nc(NCCO)nc(N2CCCCCC2)c1[N+](=O)[O-] | . | . | . | . | . | / | / | /
CCc1cccc2c(C(=O)C(F)(F)F)cn(CC(=O)N3CCOCC3)c12 | 147 | . | . | . | . | . | . | .
C#CCOCCOCCOCCNc1nc(N2CCN(C(=O)[C@H](CCCCN)n3cc([C@@H](N)CO)nn3)CC2)nc(N2CCN(C(=O)[C@H](Cc3cc4ccccc4[nH]3)n3cc([C@@H](N)Cc4ccc(O)cc4)nn3)CC2)n1 | . | . | 190 | . | 56 | . | . | .
CN(CC(=O)Nc1ccc(C#N)cc1)CC(=O)Nc1ccc(N2CCOCC2)cc1 | . | . | . | . | . | / | / | /
Cc1cccc(-n2cnc3cc(C(=O)N4CCc5ccccc54)ccc32)c1 | . | . | . | . | . | / | / | /
COc1ccccc1N1CCN(CCc2n[nH]c(=S)n2-c2ccccc2)CC1 | . | . | . | . | . | / | / | /
Cc1cc2nc(SCCOC(=O)Nc3cccc(Cl)c3)nc(C)c2cc1C | 153 | . | . | . | . | . | . | .
O=C(NCc1cccs1)c1ccc(Cl)c(S(=O)(=O)N2CCCC2)c1 | 74.0[inhibitor] | . | . | . | . | . | . | .
CC(C)=C(NC(=O)c1ccccc1)C(=O)N/N=C/c1ccc(O)cc1 | . | . | 19.0[inhibitor] | . | . | . | . | .
CCCCCCCC(=O)N1CCN(c2cc3c(cc2F)c(=O)c(C(=O)O)cn3CC)CC1 | . | . | . | . | . | / | / | /
Cc1nc(-c2ccc(NS(=O)(=O)c3ccccc3)cc2)cs1 | / | . | / | . | / | / | / | /
COc1ccccc1N1CCN(CCCNC(=O)Nc2ccccc2C)CC1 | . | . | . | . | 29 | . | . | .
COC(=O)c1cc(C(=O)NCc2ccccc2)c(=O)[nH]c1C | 3.0[inhibitor] | . | 3.0[inhibitor] | . | . | . | . | .
CCOC(=O)N1CCN(C(=O)c2oc3ccc(S(=O)(=O)N4CCCCC4)cc3c2C)CC1 | . | . | . | . | . | / | / | /
COc1ccc2oc(=O)c(C(=O)N3CCN(c4ccc(F)cc4)CC3)cc2c1 | . | . | . | . | . | / | / | /
